Screening results deposited in PubChem BioAssay by several laboratories.
A selection: hits, their analogues and other compounds. The true share with any hit is near 3.8%.
rCAG binder – molecules binding r(CAG) RNA repeats | r(CAG) RNA repeat, TO-PRO-1 dye displacement fluorescence | inhibition, % at 3 µM | actives 1.3% (n = 370,000);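 active means inhibition above the plate cutoff, the mean of all test compounds on that plate plus 3 SD, cut at about 35% in these data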;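 further: higher means more dye released from RNA so lower well fluorescence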
Beta2AR agonist – human beta-2 adrenergic receptor agonism by FAP | P07550 | AID 504454 | response, % (no concentration beside the values) | actives 0.43% (n = 340,000) | Am2.2-beta2AR cells, FAP receptor internalization, flow cytometry;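 active means response above a set limit, near 3 SD of response in nonfluorescent compounds, cut at about 42% in these data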
Target sequence (P07550 whole entry, looked up): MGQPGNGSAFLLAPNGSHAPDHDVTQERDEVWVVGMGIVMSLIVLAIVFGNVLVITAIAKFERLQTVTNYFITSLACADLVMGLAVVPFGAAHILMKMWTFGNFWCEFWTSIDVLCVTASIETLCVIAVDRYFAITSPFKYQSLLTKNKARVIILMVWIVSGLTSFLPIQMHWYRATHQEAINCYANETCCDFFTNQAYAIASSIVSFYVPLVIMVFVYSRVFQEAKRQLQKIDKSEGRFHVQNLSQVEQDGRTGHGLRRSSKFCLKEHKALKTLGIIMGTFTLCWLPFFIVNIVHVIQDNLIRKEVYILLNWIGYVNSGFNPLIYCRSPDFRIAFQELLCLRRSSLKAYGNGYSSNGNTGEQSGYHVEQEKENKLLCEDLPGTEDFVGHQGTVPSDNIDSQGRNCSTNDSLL
Granule exo inh – blocks lytic granule exocytosis | TALL-104 LAMP-1 surface exposure, flow cytometry; cells stimulated with thapsigargin and PMA | AID 651702 | actives 0.66% (n = 360,000) | inhibition, % at 10 µM;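 active means inhibition above about 55%, limit read from the data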
MPTP block – inhibitors of mitochondrial permeability transition pore. isolated mouse mitochondria, Ca2+ swelling absorbance, 30 min. inhibition, % at 10 µM. actives 1.4% (n = 360,000). AID 602449;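 active means inhibition of 50% or more, scaled per plate between neutral and stimulator controls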
V-ATPase pHluor – alters yeast V-ATPase proton transport | AID 504577 | S. cerevisiae, pHLuorin cytosolic pH fluorescence | actives 0.37% (n = 350,000) | response, % at 10 µM; in the data active means response mostly above about 7.3%, no sharp cut-off; inactive means mostly below about 5.4%; further: actives read high
T cell HTS – T cell immune modulation candidate; 2C CD8+ T cell-vesicle binding, flow cytometry; stronger effect = lower value; actives 0.068% (n = 330,000); response (vesicle binding), % at 7 µM;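 active means response, share of CD8 T cells binding vesicles, and their 90th percentile fluorescence all below set limits, cut at about 80% in these data, passing the limit was not always enough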;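 further: values below 100% mean blocked vesicle binding to the CD8+ T cells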
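Material: murine 2C transgenic CD8+ T lymphocytes / Also added: QL9-peptide-loaded Drosophila micro-vesicles bearing Ld, ICAM-1 and B7-1 / Schedule: binding step 1.5 h, 37 °C, antibody labelling 20 min, ice / Signal: flow cytometry, PE anti-B7-1 (FL2) versus Alexa647 anti-CD8 (FL8), PFA-fixed / Evaluation: percent CD8+ FL2 mean versus row control / Benchmarks: naked versus QL9-loaded vesicles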
rCAG bind conf – r(CAG) RNA repeat binding, confirmation | shares compounds with rCAG binder | TO-PRO-1 dye displacement fluorescence | inhibition, % at 3 µM | actives 70% (n = 4,300);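 active means inhibition above a per-plate cutoff, the mean inhibition of sample wells plus 3 SD, cut at about 35% in these data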;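 further: loss of TO-PRO-1 fluorescence as compound displaces dye from 1x1 AA loop RNA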
DNA CAG counter – DNA CAG dye complex inhibition counter-screen | inhibition, % at 3 µM | AID 652068 | d(CAG) DNA oligo TO-PRO-1 dye displacement, fluorescence | actives 94% (n = 4,300) | shares compounds with rCAG binder;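 active means inhibition above its plate's cutoff, the mean test-well inhibition plus 3 SD, cut at about 4.8% in these data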;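 further: hits displace the dye from DNA and so lower well fluorescence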
dCAG dye DR – counter-screen for rCAG binders: inhibitors of DNA CAG TO-PRO-1 complex | shares compounds with rCAG binder | DNA CAG/GTC duplex TO-PRO-1 dye displacement fluorescence | IC50, µM | actives 20% (n = 250) | AID 686960; in the data active means IC50 below about 10 µM
A number is an active result; i = inactive; nt = not tested or not shown; ! = not confirmed by another sample.

SMILES | rCAG binder | Beta2AR agonist | Granule exo inh | MPTP block | V-ATPase pHluor | T cell HTS | rCAG bind conf | DNA CAG counter | others
C[C@@H]1ON(C)[C@H]2C[C@H]3c4[nH]c5c(-c6cc(Cl)cc(Cl)c6)cccc5c4CCN3C(=O)[C@@H]12 | i | nt | nt | nt | nt | nt | nt | nt
CCCCNC(=S)N/N=C1\C(=O)c2cccc3cccc1c23 | i | i | i | i | i | i | nt | nt
Cc1ccc2nc(N(CCCN(C)C)C(=O)c3ccc(S(=O)(=O)N4CCOCC4)cc3)sc2c1 | i | i | i | i | i | i | nt | nt
COC(=O)c1sc(-c2ccc(C(C)(C)C)cc2)cc1NC(=O)c1ccccc1C(=O)O | 70.1 | i | i | i | i | i | 83.5 | 46.1
CCCOc1ccc(N2C(=O)CC(S/C(N)=N/N=C(\C)c3cccs3)C2=O)cc1 (stereo not drawn) | 65.7 | i | i | i | i | i | 70.3 | 26.0 | dCAG dye DR=i
O=[N+]([O-])c1cc2c(c(CSc3ncccn3)c1)OCOC2 | i | i | i | i | i | i | nt | nt
CN1CCN(c2ccc(Cl)cc2NC(=O)c2ccc(S(=O)(=O)N(C)C)cc2)CC1 | i | i | i | i | i | i | nt | nt
CSc1c(CC(=O)Nc2ccccc2)n(C)c2ccccc12 | i | i | i | i | i | i | nt | nt
CC[C@H](CCC(=O)N(c1ccccc1)c1ccccc1)C1CC1 | i | nt | nt | nt | nt | nt | nt | nt
CCCOc1ccc2ccccc2c1/C=C1\SC(=O)NC1=O | 53.2 | i | i | i | i | i | 43.8 | 13.0
Cc1cccc(NC(=O)CSc2nc3ccccc3c3nc(CCc4c(C)n[nH]c4C)nn23)c1 | i | i | i | i | i | i | nt | nt
O=C(O)c1ccccc1NC(=O)C(Cc1ccccc1)N1C(=O)c2ccccc2C1=O (stereo not drawn) | 42 | i | i | i | i | i | 49 | 12
Cc1cc(C)nc(OC(C(=O)O)C(OCCc2ccccc2)(c2ccc(F)cc2)c2ccc(F)cc2)n1 (stereo not drawn) | 36.1 | i | i | i | i | i | 49.2 | 11.4
Cc1ccccc1S(=O)(=O)N1CCCc2nc(C)c(C)cc21 | i | nt | nt | nt | nt | nt | nt | nt
O=C(Nc1ccccc1)Nc1ccc(Oc2cccnc2)nc1 | i | i | i | i | i | i | nt | nt
O=C(O)CN1C(=O)/C(=C\c2cc(Br)ccc2OCc2ccc(F)cc2)SC1=S | 81 | i | i | i | i | i | 89 | 61
O=S(=O)(Nc1ncnc2sc3c(c12)CCC3)c1ccc2ccccc2c1 | 68.8 | i | i | i | i | i | 56.4 | 21.1
Cc1[nH]n(-c2ccccc2)c(=O)c1C=Nc1ccc(S(=O)(=O)Nc2nccs2)cc1 | 43.3 | i | i | i | i | i | 41.4 | 12.9
Nc1nnc(SCCCC(=O)c2ccc(Br)cc2)s1 | i | i | i | i | i | i | nt | nt
COc1ccc(CN2CN3CCc4ccccc4C3CS2(=O)=O)cc1 (stereo not drawn) | i | nt | nt | nt | nt | nt | nt | nt
CC(C)Oc1ccc(C(=O)N/N=C/c2ccc(-c3ccc(S(=O)(=O)Nc4ncccn4)cc3)o2)cc1 | 54 | i | i | i | i | i | 65 | 22
CC1=C[C@]2(C[N+](Cc3ccccc3)=C(N)N2)n2c(=O)n(-c3ccccc3)c(=O)n2C1 | i | nt | nt | nt | nt | nt | nt | nt
CCCCCCCCN1C(=O)[C@@H](CC(=O)NCC2CCCCC2)C[C@@]2(C(=O)OC)C1=C[C@H](COCc1ccccc1)O[C@@H]2C | i | nt | nt | nt | nt | nt | nt | nt
CCSc1nnc(NC(=O)CSc2sc3c(O)cc(=O)[nH]c3c2C#N)s1 | 58.4 | i | i | i | i | i | 63.2 | 28.3
N=C1SC(c2ccccc2)C(=O)N1c1ncc(Cc2ccccc2Cl)s1 (stereo not drawn) | 58 | i | i | i | i | i | 72 | 32 | dCAG dye DR=i
SMILES | rCAG binder | Beta2AR agonist | Granule exo inh | MPTP block | V-ATPase pHluor | T cell HTS | rCAG bind conf | DNA CAG counter | others
CC(=O)Nc1ccc(C=NNc2ccc(S(=O)(=O)Nc3ccccc3C(=O)O)cc2[N+](=O)[O-])cc1 | 89 | i | i | i | i | i | 92 | 74
N#CCC(=O)N/N=C/c1ccc(Cl)cc1 | i | i | i | i | i | i | nt | nt
CCc1nc2ccc(C(=O)NC3CCN(Cc4ccccc4)CC3)cn2c1N(C)Cc1cccs1 | i | nt | i | i | nt | nt | nt | nt
CC(/C=C1\SC(=S)N(c2ccc(C(=O)O)cc2)C1=O)=C\c1ccccc1 | 55.5 | i | i | i | i | i | 84.0 | 51.9
CCN(CC)C(=O)CSc1nnc(-c2ccccn2)n1C | i | nt | nt | nt | nt | nt | nt | nt
Cc1ccccc1N(C)C(=O)Cn1nnc(-c2ccccc2F)n1 | i | nt | nt | nt | nt | nt | nt | nt
O=C1S/C(=C\c2ccc(N3CCOCC3)o2)C(=O)N1Cc1ccc(F)cc1 | nt | i | i | i | i | i | nt | nt
c1cn2c(NC3CCCCC3)c(-c3ccc(SC4CCCCC4)cc3)nc2cn1 | 50! | i | i | i | i | i | 37 | 8.3 | dCAG dye DR=i
CCN(CC)c1nc(Nc2ccc(Cl)cc2)nc(OCC#N)n1 | 51.1 | i | i | i | i | i | i | i
Cc1ccc(CN2CCCCC(NC(=O)Cc3cccs3)C2=O)cc1 (stereo not drawn) | i | nt | nt | nt | nt | nt | nt | nt
CCOC(=O)[C@@]12CCCC=C1N(CCc1ccc(Cl)cc1)C(=O)[C@H]2CC(=O)NCC12CC3CC(CC(C3)C1)C2 | i | nt | nt | nt | nt | nt | nt | nt
COc1ccc(NC(=O)Nc2nc(C(N)C3CCCCC3)cs2)cc1 (stereo not drawn) | 39.8 | nt | i | i | nt | nt | i | 4.6
COc1cc2ccccc2cc1C(=O)NC(=S)Nc1ccc(C(=O)O)cc1 | i | i | i | i | i | i | nt | nt
O=C(O)/C(=C\c1ccc(F)cc1)c1ccc(-c2ccccc2)cc1 | 37.8 | i | i | i | i | i | 40.1 | 9.7
CCOC(=O)N1C(=O)C[C@](Sc2ccc(OC)cc2)(C(=O)N2CCN(c3ncccn3)CC2)[C@H]1c1ccc(OC)cc1 | i | nt | nt | nt | nt | nt | nt | nt
CC1(C(=O)NS(=O)(=O)c2ccccc2Cl)CCN1C(=O)c1ccccc1CCc1ccccc1 (stereo not drawn) | 57.1 | nt | i | i | nt | nt | 63.0 | 18.9
Clc1ccc(-c2ccc(-c3nn4c(-c5ccco5)nnc4s3)o2)cc1 | 35 | i | i | i | i | i | i | 9.1
CC1=C(C(=O)OC(C)C)C(c2ccc(Cl)cc2)n2c(sc(=Cc3ccc(OCC(=O)O)cc3)c2=O)=N1 (stereo not drawn) | 42 | nt | i | i | nt | nt | 64 | 30 | dCAG dye DR=i
CCOC(=O)CC[C@@]1(C(=O)OCC)C[C@@H](CC(=O)NCc2ccc(OC)c(OC)c2)C(=O)N2CCCC=C21 | i | nt | nt | nt | nt | nt | nt | nt
O=C(O)CN1C(=O)/C(=C\c2cc([N+](=O)[O-])ccc2OCc2ccccc2Cl)SC1=S | 86 | i | i | i | i | i | 85 | 54
